We go through four molecules from ChEMBL document CHEMBL3792330, “Designed Glycopeptidomimetics Disrupt Protein-Protein Interactions Mediating Amyloid β-Peptide Aggregation and Restore Neuroblastoma Cell Viability” (J Med Chem, 2016).

The source made the active and inactive calls. No cut-off for these calls is given here. *1 amine or outer side, *2 acyl side, *3 side chain or, on linkers, in order; H or OH if unused. Where a SMILES comes first, the peptide text is derived from it. [ ]: non-standard residue; d: D form. X1 = O=C(CCOC[C@H]1O[C@@H](OCCCN[*:1])[C@H](O)[C@@H](O)[C@@H]1O)[*:2]

In general, inhibition refers to the change of the read-out against control, counted positive when it falls.

Data set [1] has as its target Amyloid-beta precursor protein (Homo sapiens) (UniProt P05067). Description: Inhibition of amyloid beta (1 to 42) (unknown origin) fibril formation assessed as extension of aggregation half life at compound/protein ratio of 10/1 after 42 hrs by ThT fluorescence assay relative to control. Further details: Activity: scale not given: the % may be the effect or the level left. In a few lines: (§1)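 Aβ1-42 (1 mM in 1% ammonia, diluted in buffer) added to a final 10 μM into 40 μM ThT in 10 mM Tris-HCl, 100 mM NaCl pH 7.4, with compound at 100, 50, 10 or 1 μM (0.5% DMSO), at room temperature. Ex/em 440/485 nm read for 42 h, in duplicate or triplicate, 2–4 runs. t1/2 and plateau F expressed relative to Aβ alone.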

The target is the same in data set [2]. Description: Inhibition of amyloid beta (1 to 42) (unknown origin) fibril formation assessed as decrease in fluorescence plateau at compound/protein ratio of 1/1 after 42 hrs by ThT fluorescence assay relative to control. The procedure, abridged: as §1
Data set [3] has the same target. Description: Inhibition of amyloid beta (1 to 42) (unknown origin) fibril formation assessed as decrease in fluorescence plateau at compound/protein ratio of 10/1 after 42 hrs by ThT fluorescence assay relative to control. The following applies: concentration not given here. In a few lines: as §1
Data set [4] has the same target. The experiment in a line: Inhibition of amyloid beta (1 to 42) (unknown origin) fibril formation assessed as extension of aggregation half life at compound/protein ratio of 1/1 after 42 hrs by ThT fluorescence assay relative to control. Further details: Activity: scale not given: the % may be the effect or the level left. The procedure, abridged: as §1
For data set [5] the target is unchanged. Description: Binding affinity to synthetic 15N,13C-labelled recombinant amyloid beta (1 to 42) (unknown origin) at 0.4 mM after 2.5 weeks by saturation transfer difference method. In a few lines: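 1D 1H STD at 5 °C in 50 mM sodium phosphate pH 7.4 with 10% D2O. Cascade of 50 ms Gaussian pulses (B1 0.1 kHz, 3 s total) applied alternately on-resonance at −0.7 ppm and off-resonance at +30 ppm. 320 scans (50 min). Ligand at 0.4 mM.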

For data set [6] the target is unchanged. Description: Binding affinity to synthetic 15N,13C-labelled recombinant amyloid beta (1 to 42) (unknown origin) assessed as negative nuclear overhauser effect at 0.4 mM after 2.5 weeks by 2D NOESY method. In a few lines: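 2D NOESY at 5 °C with 0.2 s mixing time. Synthetic Aβ1-42 in 50 mM sodium phosphate pH 7.4 with 10% D2O, ligand at 0.4 mM, recorded at 500 MHz.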

Data set [7] has the same target. The experiment in a line: Inhibition of amyloid beta (1 to 42) (unknown origin) oligomerization assessed as remaining monomer level at compound/protein ratio of 1/1 after 12 hrs by capillary electrophoresis (reference value: 19%). In a few lines: (§2)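 Aβ1-42 pretreated in 0.16% NH4OH, lyophilized, then reconstituted at 100 μM in 20 mM phosphate pH 7.4 with 2.5% DMSO, compound/peptide 1/1. Species separated in fused silica capillary (50 μm ID) with 80 mM phosphate pH 7.4 background electrolyte, −20 kV, 25 °C. UV detection at 190 nm; profiles taken at 0 and 12 h.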

The target is the same in data set [8]. Description: Binding affinity to synthetic 15N,13C-labelled recombinant amyloid beta (1 to 42) (unknown origin) assessed as negative nuclear overhauser effect at 0.4 mM after 2.5 weeks by 1D 1H water LOGSY method. In a few lines: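 WaterLOGSY at 5 °C in 50 mM sodium phosphate pH 7.4 with 10% D2O, synthetic Aβ1-42. Ligand at 0.4 mM. Selective water inversion with a 20 ms Gaussian pulse, 0.5 s mixing, 2 s recycle delay, 1200 scans (about 1 h), 500 MHz cryoprobe.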

Data set [9] shares this target. The experiment in a line: Inhibition of amyloid beta (1 to 42) (unknown origin) oligomerization assessed as formation of larger than dodecamers at compound/protein ratio of 1/1 at 12 hrs by capillary electrophoresis. In a few lines:
as §2

For data set [10] the target is unchanged. The experiment in a line: Binding affinity to amyloid beta (1 to 42) (unknown origin) by SPR analysis. The procedure, abridged: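 Aβ1-42 (0.05 μM in 10 mM sodium acetate pH 4.6) amine-coupled to an EDC/NHS-activated gold chip, then rinsed with 0.1% NH4OH to leave mainly monomer. Analytes in 150 mM PBS with 2% DMSO were injected at 12.5–200 μM for 1 min at 80 μL/min. DMSO solvent correction applied and the ethanolamine-blocked blank channel subtracted. Regeneration with 0.1% NH4OH.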

Data set [11] has the same target. Description: Inhibition of amyloid beta (1 to 42) (unknown origin) fibril formation assessed as decrease in fluorescence plateau at compound/protein ratio of 0.1/1 after 42 hrs by ThT fluorescence assay relative to control. Conditions: concentration not given here. The procedure, abridged: as §1
The target is the same in data set [12]. Description: Inhibition of amyloid beta (1 to 42) (unknown origin) fibril formation assessed as extension of aggregation half life at compound/protein ratio of 0.1/1 after 42 hrs by ThT fluorescence assay relative to control. Further details: Activity: scale not given: the % may be the effect or the level left. The procedure, abridged: as §1
Data set [13] has as its system SH-SY5Y. The experiment in a line: Neuroprotective activity against amyloid beta (1 to 42)-induced toxicity in human SH-SY5Y cells assessed as cell viability at 0.25 to 5 uM after 24 hrs by MTS assay. Type of data set: functional, cell-based. In a few lines:
(§3)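 Aβ1-42 at 50 μM in sterile PBS pre-incubated 24 h at room temperature with 1, 5, 10 or 50 μM compound, then diluted 1:10 (5 μM Aβ final) onto SH-SY5Y cells. Cells seeded at 20 000/well in low-serum Optimem, 37 °C, 5% CO2, 24 h. Exposure a further 24 h in quadruplicate. MTS viability or LDH release read; assays repeated twice.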

For the next data set, the system named is Plasma. Description: Metabolic stability in 10% human plasma assessed as drug degradation at 1 uM after 24 hrs by HPLC analysis. Format: ADME, cell-free. The procedure, abridged: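 Compounds taken from 40 μM DMSO stock to 1 μM in 10% human plasma/90% sterile PBS, held 24 h at 37 °C. Analysed by C18 HPLC with a 0–80% gradient (A: 0.1% TFA in water; B: 0.05% TFA in acetonitrile).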

The subject of data set [14] is SH-SY5Y. The experiment in a line: Neuroprotective activity against amyloid beta (1 to 42)-induced membrane damage in human SH-SY5Y cells at 0.1 to 5 uM after 24 hrs by LDH assay. Format: functional, cell-based. The procedure, abridged: as §3

Chain of Amyloid-beta precursor protein (Homo sapiens) (P05067 whole entry): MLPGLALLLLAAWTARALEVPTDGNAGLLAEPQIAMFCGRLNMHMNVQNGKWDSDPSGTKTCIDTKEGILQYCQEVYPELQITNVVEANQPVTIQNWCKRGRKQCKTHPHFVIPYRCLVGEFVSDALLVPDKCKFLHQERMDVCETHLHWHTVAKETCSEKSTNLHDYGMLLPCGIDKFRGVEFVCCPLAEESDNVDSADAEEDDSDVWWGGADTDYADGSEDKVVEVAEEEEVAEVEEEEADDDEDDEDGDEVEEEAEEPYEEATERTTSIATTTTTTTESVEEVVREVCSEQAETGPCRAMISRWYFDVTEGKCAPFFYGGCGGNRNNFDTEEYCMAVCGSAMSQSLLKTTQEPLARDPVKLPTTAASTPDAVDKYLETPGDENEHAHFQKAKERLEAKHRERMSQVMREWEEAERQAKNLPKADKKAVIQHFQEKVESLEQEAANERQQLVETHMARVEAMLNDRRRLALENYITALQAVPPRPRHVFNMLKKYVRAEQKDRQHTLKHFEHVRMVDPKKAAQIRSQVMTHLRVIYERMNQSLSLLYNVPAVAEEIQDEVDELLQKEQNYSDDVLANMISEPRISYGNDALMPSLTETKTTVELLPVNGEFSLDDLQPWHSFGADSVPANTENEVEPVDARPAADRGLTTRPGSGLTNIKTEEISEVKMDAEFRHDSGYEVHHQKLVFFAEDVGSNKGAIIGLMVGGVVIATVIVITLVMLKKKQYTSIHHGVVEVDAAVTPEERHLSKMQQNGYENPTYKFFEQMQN

In the case of `COc1ccc(NC(C)=O)cc1C(=O)NNC(=O)[C@@H](NC(=O)CCOC[C@H]1OC(OCCCNC(=O)[C@@H](NC(=O)[C@H](C)NC(=O)OC(C)(C)C)C(C)C)[C@H](O)[C@@H](O)[C@@H]1O)C(C)C` (stereo partly drawn), the Activity in data set [1] turned out to be 379%; in data set [4], 138%. The inhibition entry in data set [2] is “inactive”. Moreover, the inhibition in data set [3] came to 41%.
With `COc1ccc(NC(C)=O)cc1C(=O)NNC(=O)[C@H](CCCCN)NC(=O)CCOC[C@H]1OC(OCCCNC(=O)[C@@H](NC(=O)[C@H](C)NC(=O)OC(C)(C)C)C(C)C)[C@H](O)[C@@H](O)[C@@H]1O` (stereo partly drawn), the inhibition entry in data set [1] is “Active”. In addition, the values for the inhibition in [2] (concentration not given here) and in data set [3] were 26% and 84%, respectively. In addition, the Activity in [4] worked out at 154%.
Take `COc1ccc(NC(C)=O)cc1C(=O)NNC(=O)[C@H](CCCCN)NC(=O)CCOC[C@H]1O[C@@H](OCCCNC(=O)[C@@H](NC(=O)[C@H](C)N)C(C)C)[C@H](O)[C@@H](O)[C@@H]1O`: the result in data set [5], in data set [6] and in [8] was Active. Further, the inhibition result in [1] and in data set [9] was “Active” in each case. The Activity in data set [7] is 52%; in data set [10], “Dose-dependent effect”; in data set [12] it was 129%; in data set [4], 165%. Moreover, the inhibition was determined as 34% in [2] (concentration not given here), 90% in [3] and 16% in [11].
`COC(=O)[C@H](CC(C)C)NC(=O)[C@@H](NC(=O)CCOC[C@H]1O[C@@H](OCCCNC(=O)[C@@H](NC(=O)[C@H](C)N)C(C)C)[C@H](O)[C@@H](O)[C@@H]1O)C(C)C` (H-AV[X1]VL-OMe): the Activity in [1] is 280%; in [10], “Dose-dependent effect”. For the same molecule, the inhibition entry in data set [2] and in data set [4] was “inactive” each time. Further, the inhibition in [3] was determined as 56%. Further, the outcome in the data set on SH-SY5Y [13] and in the data set on SH-SY5Y [14] was Active. For the same molecule, the Stability entry in the data set on Plasma was “Unstable”.
